Measurements collected from several papers.
Compare with care: the assays were run in different laboratories.
KMT5A: N-lysine methyltransferase KMT5A (KMT5A, Homo sapiens, UniProt Q9NQR1)
PRKCB: Protein kinase C beta type (PRKCB, Homo sapiens, UniProt P05771)
LATS1: Serine/threonine-protein kinase LATS1 (LATS1, Homo sapiens, UniProt O95835)
CCKAR: Cholecystokinin receptor type A (CCKAR, Homo sapiens, UniProt P32238)
EP300: Histone acetyltransferase p300 (EP300, Homo sapiens, UniProt Q09472)

Cc1ccc(CNC(=O)[C@H](CCc2ccccc2)NC(=O)[C@H](CCc2ccccc2)NC(=O)[C@H](CCc2ccccc2)NC(=O)c2cnc(C)cn2)cc1 — inhibition (Plasminogen (PLG, Homo sapiens, UniProt P00747); enzyme activity; inhibitor; 100 µM): -20%
O=C1C=CC(=O)c2c(O)cccc21 — inhibition (KMT5A; cell-free assay; 10 µM): 19%
Cc1ccc(Nc2nccc(N(C)c3ccc4c(C)n(C)nc4c3)n2)cc1S(N)(=O)=O — inhibition (PRKCB; enzyme activity; inhibitor; 10 µM): 5%
COc1cc(-c2cc(-c3ccc(N4CCNCC4)cc3)cnc2C)cc(OC)c1OC — inhibition (LATS1; enzyme activity; inhibitor; 0.1 µM): 4%
O=C(Oc1cc(O)cc2c1C[C@@H](OC(=O)c1cc(O)c(O)c(O)c1)[C@@H](c1cc(O)c(O)c(O)c1)O2)c1cc(O)c(O)c(O)c1 — inhibition (KMT5A; cell-free assay; 10 µM): 6%
COc1cc(-c2cc(-c3ccc(N4CCNCC4)cc3)cnc2N)cc(OC)c1OC — inhibition (Tyrosine-protein kinase ABL1 (ABL1, Homo sapiens, UniProt P00519, E255K); enzyme activity; inhibitor; 1 µM): 94%
COc1cc2ncnc(Nc3ccc(Oc4ccccc4)c(C)c3C)c2cc1OC — inhibition (PRKCB; enzyme activity; inhibitor; 1 µM): 9%
CSCCC(NC=O)C(=O)NC(C)C(=O)O (stereo not drawn) — inhibition (KMT5A; cell-free assay; 10 µM): 33%
CSc1nc(C)c(-c2ccnc(Nc3ccc(N4CCOCC4)cc3)c2)[nH]1 — inhibition (PRKCB; enzyme activity; inhibitor; 10 µM): 1.3%
O=C(c1ccc(Cl)cc1)N(Cc1ccccc1)C1CCCCC1 — inhibition (CCKAR; cell-free assay; 10 µM): -9.6%
CN(C)C1CCN(CC#Cc2nn(C3CCCC3)c3nc(NCc4ccccc4)ncc23)C1 (stereo not drawn) — inhibition (cAMP-dependent protein kinase catalytic subunit alpha (PRKACA, Homo sapiens, UniProt P17612); enzyme activity; inhibitor; FRET; 10 µM): 12%
COc1ccc(C(=O)c2coc3c2C(=O)C(=O)C(Cl)=C3)cc1 — inhibition (Peptide deformylase, mitochondrial (Homo sapiens, UniProt Q9HBH1); enzyme activity; inhibitor; 100 µM): ≥ 100%
Oc1cccc(Nc2nc(-c3ccc(F)cc3F)cs2)c1 — inhibition (5-hydroxytryptamine receptor 3A (HTR3A, Homo sapiens, UniProt P46098); ligand displacement; radioligand; 10 µM): 0.9%
Cn1cncc1C1=CN(c2ncnc3[nH]cnc23)CCS1 — inhibition (LATS1; enzyme activity; inhibitor; radiometric; 2 µM): 96.1%
O=C(c1ccc(F)cc1)N(Cc1ccccc1)C1CCCCC1 — inhibition (Alpha-2A adrenergic receptor (ADRA2A, Homo sapiens, UniProt P08913); cell-free assay; 10 µM): 13%
COC(=O)/C=C\C(=O)Nc1cc2ccc(O)cc2oc1=O — inhibition (EP300; enzyme activity; inhibitor; radiometric; 50 µM): > 90%
CNC(=O)c1cc(Oc2ccc(NC(=O)Nc3ccc(Cl)c(C(F)(F)F)c3)cc2)ccn1 — inhibition (PRKCB; enzyme activity; inhibitor; 10 µM): -3%
O=C(O[C@@H]1Cc2c(O)cc(O)cc2O[C@@H]1c1cc(O)c(=O)c2c(O)c(O)cc([C@H]3Oc4cc(O)cc(O)c4C[C@H]3OC(=O)c3cc(O)c(O)c(O)c3)c2c1)c1cc(O)c(O)c(O)c1 — inhibition (KMT5A; cell-free assay; 10 µM): 26%
CCN(CC)CCNC(=O)c1c(C)[nH]c(/C=C2\C(=O)Nc3ccc(F)cc32)c1C — inhibition (cAMP-dependent protein kinase catalytic subunit alpha (PRKACA, Bos taurus, UniProt P00517); enzyme activity; inhibitor; 0.3 µM): 0%
Cc1cc(-c2ccc(/N=N/c3ccc4c(S(=O)(=O)O)cc(S(=O)(=O)O)c(N)c4c3O)c(C)c2)ccc1/N=N/c1ccc2c(S(=O)(=O)O)cc(S(=O)(=O)O)c(N)c2c1O — inhibition (KMT5A; cell-free assay; 10 µM): 78%
CCN1CCN(Cc2ccc(NC(=O)c3ccc(C)c(/C=C/c4cnc5[nH]ccc5c4OC)c3)cc2C(F)(F)F)CC1 — inhibition (Serine/threonine-protein kinase greatwall (MASTL, Homo sapiens, UniProt Q96GX5); target engagement in cells; inhibitor; chemoproteomics; A-375; 0.5 µM): 0.239%
O=C1c2c(O)cccc2Cc2cccc(O)c21 — inhibition (KMT5A; cell-free assay; 10 µM): 19%
CCN(c1cc(C#CCN2CCOCC2)cc(C(=O)NCc2c(C)cc(C)[nH]c2=O)c1C)[C@H]1CC[C@H](N(C)CCOC)CC1 — inhibition (Protein arginine N-methyltransferase 6 (PRMT6, Homo sapiens, UniProt Q96LA8); enzyme activity; inhibitor; 1 µM): 6%
O=C(O[C@@H]1Cc2c(O)cc(O)cc2O[C@@H]1c1cc(O)c(O)c(O)c1-c1c([C@H]2Oc3cc(O)cc(O)c3C[C@H]2O)cc(O)c(O)c1O)c1cc(O)c(O)c(O)c1 — inhibition (KMT5A; cell-free assay; 10 µM): 17%
COc1cc(NC(C)=O)c(Cl)cc1C(=O)Nc1nccs1 — inhibition (CCKAR; cell-free assay; 10 µM): -9.3%
O=C(O)CCCCCCCCCCCC[C@@H]1C=CCC1 — inhibition (KMT5A; cell-free assay; 10 µM): -10%
CCCCCCCCCCCCCCCc1cccc(O)c1C(=O)O — inhibition (EP300; enzyme activity; inhibitor; fluorescence; 52 µM): ~60%
